Source: PubChem BioAssay
MC4R antag cAMP = blocks human MC4R cAMP signaling; MC4R-expressing cells, MTII-stimulated cAMP, LANCE TR-FRET; P32245; inhibition, % at 6.5 µM; 360,000 tested, 0.48% active;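 active = inhibition above its plate's cutoff, the mean of tested wells on that plate plus 3 SD, cut at about 29% in these data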;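 also: 0% = Melanotan II alone and 100% = Melanotan II plus saturating MCL0020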
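Test system: U2OS cells stably expressing human melanocortin 4 receptor (MC4R); also added: Melanotan II challenge; compound: 6.5 µM single dose; timing: 30-min compound preincubation, 1-h Melanotan II challenge, 1-h detection, room temperature; signal: Eu-cAMP/anti-cAMP TR-FRET, emission 671 nm; repeats: one well per compound, no replicates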
MC4R barr agon = agonists of human melanocortin 4 receptor (MC4R) beta-arrestin; U2OS MC4R beta-arrestin complementation, luminescence; percent of melanotan II response, DMSO zero; AID 540308; activation, % at 8.9 µM; 360,000 tested, 0.98% active;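 active = activation above a per-plate cutoff, the mean activation of sample wells on that plate plus 3 SD, cut at about 8% in these data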
HTR2A ag = activates the mouse 5-HT2A serotonin receptor; 360,000 tested, 0.66% active; CHO-K1 mHTR2A beta-arrestin complementation, luminescence; percent of 30 µM serotonin response; P35363; activation, % at 7.6 µM;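 active = activation above a run cutoff, the mean activation of all tested compounds plus 3 SD, cut at about 14% in these data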;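 also: 0% = plate median of compound wells and 100% = 30 µM serotonin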
Target sequence (P35363 whole entry, looked up): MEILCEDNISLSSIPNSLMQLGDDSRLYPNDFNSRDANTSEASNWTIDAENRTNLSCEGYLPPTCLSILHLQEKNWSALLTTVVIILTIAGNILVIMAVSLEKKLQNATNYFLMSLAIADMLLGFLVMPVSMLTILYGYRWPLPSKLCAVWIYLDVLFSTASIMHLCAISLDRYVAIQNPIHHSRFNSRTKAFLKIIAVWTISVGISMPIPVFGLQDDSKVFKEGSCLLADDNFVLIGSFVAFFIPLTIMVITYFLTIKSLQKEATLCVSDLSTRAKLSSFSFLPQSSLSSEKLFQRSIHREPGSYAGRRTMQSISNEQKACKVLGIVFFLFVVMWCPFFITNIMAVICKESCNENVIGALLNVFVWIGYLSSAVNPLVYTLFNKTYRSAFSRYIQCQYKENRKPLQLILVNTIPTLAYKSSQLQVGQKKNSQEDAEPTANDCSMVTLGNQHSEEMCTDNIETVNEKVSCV
GAA850 FXN act = increases GAA850 frataxin promoter reporter activity; HEK293 lucGAA850 FXN promoter luciferase reporter, 24 h; percent of 10 µM SAHA response; activation, % at 6 µM; 360,000 tested, 0.56% active;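 active = activation above the average of all compounds screened plus 3 SD, cutoff fixed separately per campaign, cut at about 7.5% in these data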;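 also: 0% = DMSO wells and 100% = 10 µM SAHA wells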
AHR act = activates the human aryl hydrocarbon receptor; P35869; activation, % at 5 µM; 320,000 tested, 2.5% active; AHR-responsive luciferase reporter cells, luminescence; in the data active = activation above about 47%;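 also: 0% = vehicle wells and 100% = reference agonist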
* hit, by the source's call; · = no result given; ! = repeats disagree. This is a sample that favours compounds with a hit; in the whole collection about 4.7% have one here.

SMILES	MC4R antag cAMP	MC4R barr agon	HTR2A ag	GAA850 FXN act	AHR act
CC[C@H](C)[C@H]1CNC(=S)N1CC1CCN(CC)CC1	-7.8	1.1	0.1	-0.5	·
CC1(C(=O)Nc2ccc3c(c2)OCCO3)CN(S(C)(=O)=O)CC(=O)N1CCc1ccc(O)cc1 (centres undefined)	·	·	-1.5	·	·
CC1(C(=O)Nc2ccc3c(c2)OCCO3)CSCC(=O)N1CC(F)(F)F (centres undefined)	·	·	-2.8	·	·
Cc1cccc2cc3c(NC(=O)C(C)C)nn(C)c3nc12	-2.6	1.9	1.6	-0.5	72.2*
COc1ccccc1NC(=S)N(Cc1ccco1)Cc1cc2cc(C)ccc2[nH]c1=O	-5.5	7.3	6.0	-4.5	71.1*
CC(=O)Nc1cccc(/C(C)=N/NC(=O)c2cccc(S(=O)(=O)N3CCCC3)c2)c1	3.2	-1.0	0.7	-0.8	·
COc1ccc(-c2nnc(OCc3ccccc3)c3ccccc23)cc1	28.2	-1.5	1.5	2.1	55.7*
COC(=O)C(=O)C/C(=N/Nc1ncnc2ccccc12)c1ccc(Cl)cc1	-16.0	3.1	-3.6	4.8	57.7*
Cc1cc(C)cc(NC(=O)COC(=O)Cn2cnc3c2c(=O)n(C)c(=O)n3C)c1	1.7	-3.9	-2.2	-0.3	-0.1
CCc1cc2c(=O)c(-c3nc(C)cs3)coc2cc1OC(C)C(=O)NCCO (centres undefined)	-4.9	2.2	0.8	2.0	-1.4
COC(=O)c1ccccc1NC(=O)N1CCN(c2ccccc2)CC1	-8.2	1.6	-0.1	2.4	-0.3
COc1cc(/C=N/NC(=O)Nc2cccc3nsnc23)cc(OC)c1OC	-1.1	1.0	2.3	0.3	·
Clc1ccc2c(NCc3ccccn3)ncnc2c1	-0.6	0.3	2.2	2.4	59.5*
CC1Cc2ccccc2N1C(=O)CSc1nnnn1Cc1ccccc1 (centres undefined)	1.3	-1.7	0.4	0.1	47.7*
CCCN(CC(=O)Nc1ccccc1C)C(=O)CCCc1c[nH]c2ccccc12	8.7	-2.1	-5.3	-1.5	8.8
CC(C)S(=O)(=O)N1CCCC(c2cc(C(=O)NCc3ccccc3)no2)C1 (centres undefined)	13.9	2.2	-4.9	-1.0	·
Oc1c(Cl)cc(Cl)cc1C=Nc1cc(C(F)(F)F)ccc1N1CCc2ccccc2C1	29.3*	-0.7	-2.5	2.4	68.3*
CC1(C(=O)NC2CCc3ccccc32)CCN1CCc1ccccc1 (centres undefined)	2.7	8.6*	-2.8	-1.3	·
O/N=C/c1ccc(OCc2ccccc2)c(Br)c1	13.6	0.1	-2.2	4.6	-4.4
Cc1ccc(-c2cc(=O)c3cc(Cl)ccc3[nH]2)cc1	·	·	·	·	17.8
Cc1ccc(OCCC(=O)NNC(=O)c2nn(C)c(=O)c3ccccc23)cc1	-2.7	0.0	5.2	3.6	0.2
CCC(C)(C)c1ccc2c(c1)C(=O)c1ccccc1C2=O	3.1	-0.9	0.3	1.8	71.6*
O=C1N/C(=C/c2ccc(N3CCCC3)cc2)C(=O)N1c1ccccc1	-11.6	8.5*	1.8	2.5	15.2
CCC(=O)Nc1cccc(-c2cn3ccccc3n2)c1	6.8	-2.4	1.3	4.0	39.7
COc1cc(OC)cc(OCC(O)Cn2ccnc2)c1 (centres undefined)	3.6	0.2	3.0	-1.3	53.4*
SMILES	MC4R antag cAMP	MC4R barr agon	HTR2A ag	GAA850 FXN act	AHR act
COc1cccc(C(=O)N/N=c2/oc3ccccc3cc2C(N)=O)c1	-8.3	-1.8	1.9	-1.9	18.1
Cc1cnc(C(=O)OC(C(=O)Nc2cc(C(F)(F)F)ccc2Cl)c2ccccc2)cn1 (centres undefined)	1.1	-1.3	-0.2	1.0	2.6
O=C(Cn1cnc2ccccc2c1=O)Nc1ccc(S(=O)(=O)N2CCCC2)cc1	14.9	-1.3	1.8	-0.1	2.1
Cc1c(NC(=O)CSc2ccc(Cl)cc2)cccc1-c1nc2cc(Cl)ccc2o1	4.2	0.1	-0.2	-1.6	96.7*
CN(C)S(=O)(=O)c1cccc(C(=O)NC2CCSc3ccccc32)c1 (centres undefined)	1.8	-2.5	0.3	1.9	9.0
O=C(Cc1ccccc1[N+](=O)[O-])NNC(=O)Nc1ccc2c(c1)OCO2	7.5	-0.5	-4.8	-0.2	20.6
O=C(N=Nc1c(O)[nH]c2ccccc12)c1cc(-c2cccs2)[nH]n1	10.0	6.0	-0.5	-0.3	83.8*
CCC1(c2ccc(F)cc2)NC(=O)N(CC(=O)NCC(=O)Nc2cccc(C)c2C)C1=O (centres undefined)	-3.8	-1.2	-0.3	1.0	2.5
CC1(C(=O)NS(=O)(=O)C2CC2)CCCN(C(=O)c2ccco2)C1 (centres undefined)	12.0	1.9	3.7	0.5	·
COc1ccc(Cl)c2c1[nH]c1nc(SCc3ccccn3)nnc12	5.6	-2.5	-5.1	4.8	58.9*
COc1ccc(NC(=O)Nc2cnccn2)c(OC)c1	8.5	-0.2	6.0	3.3	1.8
COc1ccc2[nH]cc(C(=O)NCCc3ccccc3)c(=O)c2c1	-6.1	-0.8	4.7	2.4	74.4*
CCc1ccccc1NC(=O)NCc1ccc2c(c1)OCO2	7.4	0.1	-1.5	4.8	68.4*
CC(C)[C@H](CO)NC(=O)[C@H]1O[C@@H](n2ccc(=O)[nH]c2=O)[C@H](O)[C@@H]1O	·	·	0.0	·	·
CC(C)Oc1cccc(-c2cc(C(=O)NC(=S)N(C)c3ccccc3C(=O)O)c3ccccc3n2)c1	7.6	-0.9	2.4	-0.5	49.7*
CN(C(=O)CSc1nnc(Cc2cccs2)n1C1CC1)C1CCS(=O)(=O)C1 (centres undefined)	5.6	-0.7	-0.9	2.4	·
O=C1C2CCCN2C(c2cccc(F)c2)N1c1cccc(Cl)c1 (centres undefined)	-2.2	-0.4	6.9	2.2	0.2
CC1C(=O)CC(c2ccccc2)N(C)C1c1ccccc1 (centres undefined)	4.9	9.1*	2.2	-2.3	-2.3
O=C(Nc1ccc(Oc2c(F)c(F)c(F)c(F)c2F)cc1)OC1CCN2Cc3ccccc3N=C12 (centres undefined)	27.5	9.3*	-4.4	2.4	3.8
COc1cccc(-n2c(SCC(=O)NC3CC3)nc3ccccc3c2=O)c1	13.0	-0.1	-4.5	-0.4	·
COc1cccc(C2CC(c3ccc(Cl)cc3Cl)Nc3nc(N)nn32)c1 (centres undefined)	11.4	9.2*	-2.3	3.1	3.2
CCN(CC)c1ccc(-c2nc3cnccn3c2NC2CCCC2)cc1	-0.1	1.2	2.0	2.3	68.9*
O=C(Nc1cc2c(cc1Cl)-c1ccc([N+](=O)[O-])cc1C2=NO)C(F)(F)F	10.4	7.5	-1.1	-0.9	·
O=C(Nc1cccc(-c2cn3ccccc3n2)c1)C1CC1	-0.4	-2.5	-0.9	2.1	65.3*
Cc1ccc(C(=O)Nc2ccc(C(=O)N3CCCCC3)cc2)cc1	7.5	-1.1	2.1	1.0	4.9
N#CC1C(C#N)N2CCCN2C1c1ccc(Cl)cc1 (centres undefined)	15.3	-0.1	-4.4	1.8	48.4*
O=C(Nc1ccc(F)cc1)N(Cc1cccs1)Cc1cc2cc3c(cc2[nH]c1=O)OCO3	4.0	0.7	-1.6	-5.9	53.6*
O=C(OCC(=O)N1CCN(C(=O)c2ccco2)CC1)c1cc(-c2ccco2)nc2ccccc12	-17.9	1.4	3.4	0.2	7.8
C[C@H](c1ccccc1)N1C[C@H](COCc2ccccc2)Oc2cc(N3CCC[C@H]3C(N)=O)ccc2S1(=O)=O	·	·	-6.0	·	·
O=C(CCc1nc2sc3c(c2c(=O)[nH]1)CCCC3)Nc1cccc(Cl)c1	-0.9	8.3*	3.0	0.3	5.5
